pIC50: −log10 of the molar value.
Experiments:
[1] = Partition coefficient (logP); details: octanol/water
[2] = target: Gag-Pol polyprotein (Woolly monkey sarcoma virus) (UniProt P03359); test: Inhibition of simian sarcoma virus reverse transcriptase
Summary of the method: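 SSV-1 RNA-dependent DNA polymerase purified from tissue culture fluid of 71 AP1 cells. 50 µL reaction containing 20% glycerol, 1 mM DTT, BSA, Tris-HCl pH 7.5, MnCl2, KCl, NaF, [3H]dGTP and poly(2'-O-methylC)·d(pG)12-18. Compound in Me2SO is mixed with enzyme on ice for 10 min before the cocktail is added, then incubated 45 min at 37 °C. Radioactivity in product; 50% inhibitory concentration from triplicate dose–response curves spanning 10^-3 to 10^-7 M.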

[3] = target: DNA polymerase beta (Mus musculus) (UniProt Q8K409); test: The logarithm of the reciprocal of the concentration which produces 50% inhibition of mammalian beta DNA polymerase.
Summary of the method: (§1)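 Mammalian α or β DNA polymerase in 100 µL reaction: enzyme in 50% glycerol, 1 mM DTT, 0.5 M KCl, Tris-HCl pH 7.5; Me2SO compound; cocktail with MnCl2, NaF, [3H]dGTP, poly(2'-O-methylC)·d(pG)12-18 template. Compound added first, then enzyme, then cocktail; 45 min at 37 °C. Product radioactivity, background-corrected against Me2SO controls; 50% concentration from triplicate five-dose curves, 10^-3–10^-7 M, expressed as log(1/C).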

[4] = The logarithm of the reciprocal of the concentration which produces 50% inhibition of mammalian alpha DNA polymerase.; summary of the method: as §1
[5] = Ability to inhibit mouse alpha DNA polymerase
Summary of the method: (§2)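 Enzyme in 50% glycerol, 1 mM dithiothreitol, 0.5 M KCl and 50 mM Tris-HCl pH 7.5 was premixed with inhibitor in 100% Me2SO and held on ice 10 min. Cocktail (MnCl2, KCl, NaF, BSA, [3H]dGTP, poly(2'-O-methylcytidylic acid)·d(pG)12-18) was then added. Incubation was 45 min at 37 °C.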

Gag-Pol polyprotein = Gag-Pol polyprotein (Woolly monkey sarcoma virus, UniProt P03359); test: Ability to inhibit simian sarcoma virus reverse transcriptase; details: for pIC50: read-out: IC50
Gag-Pol polyprotein, sequence (P03359 642-1310 limits assumed): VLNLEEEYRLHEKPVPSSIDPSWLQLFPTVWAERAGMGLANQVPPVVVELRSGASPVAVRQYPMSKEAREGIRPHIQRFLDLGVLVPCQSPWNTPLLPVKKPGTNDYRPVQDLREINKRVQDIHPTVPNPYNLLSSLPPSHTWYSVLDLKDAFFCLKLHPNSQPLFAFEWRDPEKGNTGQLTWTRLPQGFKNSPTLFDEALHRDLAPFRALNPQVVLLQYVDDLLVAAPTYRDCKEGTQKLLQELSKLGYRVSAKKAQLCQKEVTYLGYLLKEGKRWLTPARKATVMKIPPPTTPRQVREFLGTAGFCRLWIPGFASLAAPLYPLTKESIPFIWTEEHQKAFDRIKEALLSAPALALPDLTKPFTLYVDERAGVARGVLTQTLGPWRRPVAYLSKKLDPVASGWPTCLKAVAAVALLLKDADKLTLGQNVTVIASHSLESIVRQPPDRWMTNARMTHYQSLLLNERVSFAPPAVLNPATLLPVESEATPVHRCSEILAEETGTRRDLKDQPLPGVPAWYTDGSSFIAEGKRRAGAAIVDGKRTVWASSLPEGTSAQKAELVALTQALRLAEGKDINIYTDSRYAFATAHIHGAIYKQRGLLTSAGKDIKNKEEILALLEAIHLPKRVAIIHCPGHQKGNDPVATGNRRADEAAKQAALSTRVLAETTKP
Summary of the method: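 Purified SSV-1 RNA-dependent DNA polymerase from 71 AP1 culture fluids, in 20% glycerol, 1 mM dithiothreitol, 1 mg/mL BSA and 50 mM Tris-HCl pH 7.5, was held 10 min on ice with inhibitor in Me2SO. Mn2+/[3H]dGTP cocktail with poly(2'-O-methylcytidylic acid)·d(pG)12-18 template was added, then 45 min at 37 °C. Background-corrected triplicate dose series; the 50% inhibition concentration was extrapolated.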

DNA polymerase beta = DNA polymerase beta (Mus musculus, UniProt Q8K409); test: Ability to inhibit mouse beta DNA polymerase; details: for pIC50: read-out: IC50; summary of the method: as §2

Gag-Pol polyprotein (Woolly monkey sarcoma virus), sequence (P03359 whole entry): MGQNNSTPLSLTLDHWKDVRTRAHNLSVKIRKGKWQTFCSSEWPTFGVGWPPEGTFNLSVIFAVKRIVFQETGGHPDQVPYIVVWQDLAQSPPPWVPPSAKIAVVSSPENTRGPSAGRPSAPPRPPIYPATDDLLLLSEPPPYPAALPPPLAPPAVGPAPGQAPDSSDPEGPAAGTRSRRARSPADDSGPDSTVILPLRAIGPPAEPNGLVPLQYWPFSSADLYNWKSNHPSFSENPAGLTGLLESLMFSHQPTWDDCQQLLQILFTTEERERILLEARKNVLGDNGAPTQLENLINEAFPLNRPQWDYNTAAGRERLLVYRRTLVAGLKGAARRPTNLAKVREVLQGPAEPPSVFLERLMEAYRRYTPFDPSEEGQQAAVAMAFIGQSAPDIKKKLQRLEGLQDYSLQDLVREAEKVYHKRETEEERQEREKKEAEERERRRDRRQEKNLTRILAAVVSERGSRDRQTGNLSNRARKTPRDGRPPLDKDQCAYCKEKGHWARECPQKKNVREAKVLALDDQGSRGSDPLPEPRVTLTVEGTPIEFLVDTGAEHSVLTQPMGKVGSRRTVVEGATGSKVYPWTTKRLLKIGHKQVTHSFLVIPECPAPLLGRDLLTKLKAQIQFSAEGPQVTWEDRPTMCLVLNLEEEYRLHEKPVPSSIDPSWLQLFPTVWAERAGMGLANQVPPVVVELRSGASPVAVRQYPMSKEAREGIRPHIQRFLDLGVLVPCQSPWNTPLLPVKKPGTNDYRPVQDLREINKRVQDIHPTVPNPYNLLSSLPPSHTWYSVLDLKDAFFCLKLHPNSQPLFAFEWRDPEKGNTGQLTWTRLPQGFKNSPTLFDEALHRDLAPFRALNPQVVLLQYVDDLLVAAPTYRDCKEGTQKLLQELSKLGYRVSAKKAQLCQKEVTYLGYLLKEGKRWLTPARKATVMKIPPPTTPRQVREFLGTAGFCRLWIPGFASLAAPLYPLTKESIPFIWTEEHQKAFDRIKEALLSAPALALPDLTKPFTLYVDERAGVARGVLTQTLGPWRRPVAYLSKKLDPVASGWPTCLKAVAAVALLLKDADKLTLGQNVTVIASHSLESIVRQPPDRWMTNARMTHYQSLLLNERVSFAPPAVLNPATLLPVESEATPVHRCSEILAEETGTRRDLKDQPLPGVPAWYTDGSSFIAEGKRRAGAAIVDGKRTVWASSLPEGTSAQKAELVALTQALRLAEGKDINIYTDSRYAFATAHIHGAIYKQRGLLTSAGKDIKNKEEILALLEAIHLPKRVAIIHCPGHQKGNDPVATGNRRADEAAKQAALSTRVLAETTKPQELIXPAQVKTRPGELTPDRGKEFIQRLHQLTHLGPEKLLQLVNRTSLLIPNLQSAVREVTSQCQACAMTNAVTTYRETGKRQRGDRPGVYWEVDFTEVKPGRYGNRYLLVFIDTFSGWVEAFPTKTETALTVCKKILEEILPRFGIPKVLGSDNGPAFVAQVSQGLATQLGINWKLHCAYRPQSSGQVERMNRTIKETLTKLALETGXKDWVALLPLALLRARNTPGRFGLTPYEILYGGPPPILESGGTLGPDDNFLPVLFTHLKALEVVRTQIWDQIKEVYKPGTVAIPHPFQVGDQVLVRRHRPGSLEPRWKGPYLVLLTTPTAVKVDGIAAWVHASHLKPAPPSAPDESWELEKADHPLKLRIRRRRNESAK

SMILES: COC1/C=C/OC2(C)Oc3c(C)c(O)c4c(O)c(c(/C=N/N5CCCCCCC5)cc4c3C2=O)NC(=O)/C(C)=C\C=C\C(C)C(O)C(C)C(O)C(C)C(OC(C)=O)C1C (stereo not given)
- logP ([1]; logP): 3.1

SMILES: CCCCCN(CCCCC)/N=C/c1cc2c3c4c(C)c(O)c2c(O)c1NC(=O)/C(C)=C\C=C\C(C)C(O)C(C)C(O)C(C)C(OC(C)=O)C(C)C(OC)/C=C/OC(C)(O4)C3=O (stereo not given)
- Log 1/C [2]: 5.36
- logP ([1]; logP): 3.47
- Log 1/C [3]: 4.32
- Log 1/C [4]: 4.36
- IC50 [5]: 0.000043 M l-1
- pIC50 (Gag-Pol polyprotein): 5.36
- pIC50 (DNA polymerase beta): 4.32

SMILES: COC1/C=C/OC2(C)Oc3c(C)c(O)c4c(O)c(ccc4c3C2=O)NC(=O)/C(C)=C\C=C\C(C)C(O)C(C)C(O)C(C)C(OC(C)=O)C1C (stereo not given)
- Log 1/C [2]: 3.43
- logP ([1]; logP): 0.78
- Log 1/C [3]: 2.96
- Log 1/C [4]: 3.12
- IC50 [5]: 0.00076 M l-1
- IC50 (Gag-Pol polyprotein): 0.00037 M l-1
- IC50 (DNA polymerase beta): 0.0011 M l-1

SMILES: CCCCCCCCN(CCCCCCCC)/N=C/c1cc2c3c4c(C)c(O)c2c(O)c1NC(=O)/C(C)=C\C=C\C(C)C(O)C(C)C(O)C(C)C(OC(C)=O)C(C)C(OC)/C=C/OC(C)(O4)C3=O (stereo in doubt; 8) [listing 1 of 2 here]
- Log 1/C [2]: 5.49
- Log 1/C [3]: 5.13
- Log 1/C [4]: 4.62

SMILES: COC1/C=C/OC2(C)Oc3c(C)c(O)c4c(O)c(c(/C=N/OCCCc5ccccc5)cc4c3C2=O)NC(=O)/C(C)=C\C=C\C(C)C(O)C(C)C(O)C(C)C(OC(C)=O)C1C (stereo not given)
- Log 1/C [2]: 5.25
- logP ([1]; logP): 4.83
- Log 1/C [3]: 5.18
- Log 1/C [4]: 4.46
- IC50 [5]: 0.000034 M l-1
- pIC50 (Gag-Pol polyprotein): 5.25
- pIC50 (DNA polymerase beta): 5.18

SMILES: COC1/C=C/OC2(C)Oc3c(C)c(O)c4c(O)c(c(/C=N/N5CCCCCCCCCCCC5)cc4c3C2=O)NC(=O)/C(C)=C\C=C\C(C)C(O)C(C)C(O)C(C)C(OC(C)=O)C1C (stereo in doubt; 30)
- logP [1]: 4.65

SMILES: COC1/C=C/OC2(C)Oc3c(C)c(O)c4c(O)c(c(/C=N/N5CCCCCCCC5)cc4c3C2=O)NC(=O)/C(C)=C\C=C\C(C)C(O)C(C)C(O)C(C)C(OC(C)=O)C1C (stereo not given)
- logP ([1]; logP): 3.45

SMILES: CCCCCCCCN(CCCCCCCC)/N=C/c1cc2c3c4c(C)c(O)c2c(O)c1NC(=O)/C(C)=C\C=C\C(C)C(O)C(C)C(O)C(C)C(OC(C)=O)C(C)C(OC)/C=C/OC(C)(O4)C3=O (stereo in doubt; 8) [listing 2 of 2 here]
- logP [1]: 3.62
- IC50 [5]: 0.000024 M l-1
- pIC50 (Gag-Pol polyprotein): 5.49
- pIC50 (DNA polymerase beta): 5.13

SMILES: NN1CCNCC1
- logP ([1]; logP): -0.29

SMILES: COC1/C=C/OC2(C)Oc3c(C)c(O)c4c(O)c(c(/C=N/N5CCNCC5)cc4c3C2=O)NC(=O)/C(C)=C\C=C\C(C)C(O)C(C)C(O)C(C)C(OC(C)=O)C1C (stereo not given)
- logP ([1]; logP): 1.12

SMILES: COC1/C=C/OC2(C)Oc3c(C)c(O)c4c(O)c(c(/C=N/N5CCN(Cc6ccccc6)CC5)cc4c3C2=O)NC(=O)/C(C)=C\C=C\C(C)C(O)C(C)C(O)C(C)C(OC(C)=O)C1C (stereo not given)
- logP ([1]; logP): 3.36

SMILES: COC1/C=C/OC2(C)Oc3c(C)c(O)c4c(O)c(c(/C=N/N5CCCCC5)cc4c3C2=O)NC(=O)/C(C)=C\C=C\C(C)C(O)C(C)C(O)C(C)C(OC(C)=O)C1C (stereo not given)
- logP ([1]; logP): 2.35

SMILES: COC1/C=C/OC2(C)Oc3c(C)c(O)c4c(O)c(c(/C=N/N5CCCCCCCCCCCC5)cc4c3C2=O)NC(=O)/C(C)=C\C=C\C(C)C(O)C(C)C(O)C(C)C(OC(C)=O)C1C (stereo in doubt; 17)
- Log 1/C [2]: 5.48
- Log 1/C [3]: 4.72
- Log 1/C [4]: 4.62

SMILES: CCCCCCN(CCCCCC)/N=C/c1cc2c3c4c(C)c(O)c2c(O)c1NC(=O)/C(C)=C\C=C\C(C)C(O)C(C)C(O)C(C)C(OC(C)=O)C(C)C(OC)/C=C/OC(C)(O4)C3=O (stereo not given)
- logP ([1]; logP): 3.51

SMILES: CCCCCCCCN(CCCCCCCC)/N=C/c1cc2c3c4c(C)c(O)c2c(O)c1NC(=O)/C(C)=C\C=C\C(C)C(O)C(C)C(O)C(C)C(OC(C)=O)C(C)C(OC)/C=C/OC(C)(O4)C3=O (stereo in doubt; 35)
- logP ([1]; logP): 3.6
